Data as given in ChEMBL document CHEMBL3751740, “New MKLP-2 inhibitors in the paprotrain series: Design, synthesis and biological evaluations” (Bioorg Med Chem, 2016).

Legend:
[1] = molecular target: T1, Kinesin-like protein KIF11 (Homo sapiens) (UniProt P52732); experiment: Inhibition of porcine brain microtubule-stimulated human recombinant GST-tagged Eg5 ATPase activity at 15 uM by microplate reader in presence of Mg2+ ATP relative to control
T1 sequence (whole entry): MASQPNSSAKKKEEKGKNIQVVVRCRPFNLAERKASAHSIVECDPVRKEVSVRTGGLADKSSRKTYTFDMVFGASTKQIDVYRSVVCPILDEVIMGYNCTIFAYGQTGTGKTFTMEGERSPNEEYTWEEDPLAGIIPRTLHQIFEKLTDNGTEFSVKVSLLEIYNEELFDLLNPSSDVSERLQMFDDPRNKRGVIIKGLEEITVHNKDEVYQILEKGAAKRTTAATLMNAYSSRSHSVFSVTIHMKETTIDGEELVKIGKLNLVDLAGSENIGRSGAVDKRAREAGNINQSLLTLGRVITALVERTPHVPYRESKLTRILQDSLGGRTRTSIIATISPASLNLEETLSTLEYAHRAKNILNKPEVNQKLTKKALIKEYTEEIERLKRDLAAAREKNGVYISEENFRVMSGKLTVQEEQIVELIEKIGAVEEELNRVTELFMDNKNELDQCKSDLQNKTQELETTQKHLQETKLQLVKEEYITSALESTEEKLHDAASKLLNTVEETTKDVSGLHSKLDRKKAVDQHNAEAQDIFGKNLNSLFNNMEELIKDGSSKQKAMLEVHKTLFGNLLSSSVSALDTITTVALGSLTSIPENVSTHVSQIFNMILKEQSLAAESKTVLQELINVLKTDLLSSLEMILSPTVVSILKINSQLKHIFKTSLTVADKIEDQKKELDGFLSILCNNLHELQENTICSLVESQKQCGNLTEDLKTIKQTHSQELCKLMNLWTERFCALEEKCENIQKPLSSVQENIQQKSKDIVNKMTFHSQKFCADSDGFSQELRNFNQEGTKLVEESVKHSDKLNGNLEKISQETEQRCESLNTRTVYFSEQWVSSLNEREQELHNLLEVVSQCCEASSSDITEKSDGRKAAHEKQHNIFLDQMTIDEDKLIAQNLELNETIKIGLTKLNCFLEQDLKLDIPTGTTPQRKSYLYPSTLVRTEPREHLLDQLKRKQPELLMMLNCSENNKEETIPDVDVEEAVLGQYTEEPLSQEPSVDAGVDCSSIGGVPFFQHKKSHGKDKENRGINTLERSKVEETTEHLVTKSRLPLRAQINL
How it was run: (§1)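 Each kinesin motor domain was tested against MT-stimulated ATPase at 22 °C in triplicate, with compounds at 15 µM. Buffer was 7.5 mM PIPES-NaOH pH 7.0 with MgCl2, Taxol, ELIPA reagents and 1.25 mg/mL MTs. Reactions were started with 1 mM Mg2+ATP and read kinetically at 360 nm. Monastrol and AMP-PNP (1 mM) were the controls.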

[2] = molecular target: T2, Kinesin-1 heavy chain (Homo sapiens) (UniProt P33176); experiment: Inhibition of porcine brain microtubule-stimulated human recombinant GST-tagged Kif5B ATPase activity at 15 uM by microplate reader in presence of Mg2+ ATP relative to control; how it was run: as §1
T2 sequence (whole entry): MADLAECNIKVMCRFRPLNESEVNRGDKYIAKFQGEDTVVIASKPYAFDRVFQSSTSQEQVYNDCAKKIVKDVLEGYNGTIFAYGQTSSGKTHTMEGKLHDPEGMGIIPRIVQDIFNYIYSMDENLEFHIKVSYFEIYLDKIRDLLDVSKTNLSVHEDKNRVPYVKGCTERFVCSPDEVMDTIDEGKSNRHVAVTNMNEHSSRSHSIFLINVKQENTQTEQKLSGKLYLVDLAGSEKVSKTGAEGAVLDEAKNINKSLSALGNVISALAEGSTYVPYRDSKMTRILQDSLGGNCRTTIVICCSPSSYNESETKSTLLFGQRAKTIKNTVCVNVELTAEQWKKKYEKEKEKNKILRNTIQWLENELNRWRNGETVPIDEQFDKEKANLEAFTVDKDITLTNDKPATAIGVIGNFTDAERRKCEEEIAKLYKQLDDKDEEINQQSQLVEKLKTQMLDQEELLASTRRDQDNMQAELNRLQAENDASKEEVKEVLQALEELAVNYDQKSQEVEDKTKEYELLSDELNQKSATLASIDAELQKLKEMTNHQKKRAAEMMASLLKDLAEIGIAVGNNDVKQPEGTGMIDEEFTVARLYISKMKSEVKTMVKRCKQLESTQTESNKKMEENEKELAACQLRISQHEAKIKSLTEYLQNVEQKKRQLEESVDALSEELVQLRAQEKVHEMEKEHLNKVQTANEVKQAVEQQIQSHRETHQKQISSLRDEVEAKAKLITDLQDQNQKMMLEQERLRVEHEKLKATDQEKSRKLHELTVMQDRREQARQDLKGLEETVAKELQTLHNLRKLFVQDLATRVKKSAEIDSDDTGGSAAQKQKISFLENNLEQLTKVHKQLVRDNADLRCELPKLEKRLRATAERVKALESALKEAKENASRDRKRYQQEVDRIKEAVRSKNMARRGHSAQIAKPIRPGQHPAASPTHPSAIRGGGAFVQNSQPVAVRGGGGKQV

**Q.** For `CCOC(=O)C1=C(C)NC(=S)NC1c1cccc(O)c1` (configuration not stated), which inhibition [1] is on record?
**A.** > 30%

**Q.** What about the inhibition [2] of the same molecule?
**A.** < 20%

**Q.** `COc1ccc2c(/C(C#N)=C/c3cccnc3)c[nH]c2c1` was tested. Which inhibition [1] did it give?
**A.** < 20%

**Q.** And the inhibition [2]?
**A.** < 20%

**Q.** `N#C/C(=C\c1cccnc1)c1c[nH]c2ccc(OCc3ccccc3)cc12` was tested. Which inhibition [1] did it give?
**A.** < 20%

**Q.** What about the inhibition [2] of the same molecule?
**A.** < 20%

**Q.** Which inhibition [1] does the source give for `COc1ccc2[nH]cc(/C(C#N)=C/c3cccnc3)c2c1` here?
**A.** < 20%

**Q.** And the inhibition [2]?
**A.** < 20%

**Q.** With `N#C/C(=C\c1ccc2c(c1)OCO2)c1c[nH]c2ccccc12` as the molecule, how does the inhibition [1] read?
**A.** < 20%

**Q.** And the inhibition [2]?
**A.** < 20%

**Q.** For `COc1cccc2[nH]cc(/C(C#N)=C/c3cccnc3)c12`, which inhibition [1] is on record?
**A.** < 20%

**Q.** And the inhibition [2]?
**A.** < 20%
